The values below come from ChEMBL document CHEMBL4257579, “Analogs of penfluridol as chemotherapeutic agents with reduced central nervous system activity” (Bioorg Med Chem Lett, 2018).

Structures are written as SMILES.

For data set [1], the system named is MDA-MB-231. Nature of the data set: Cytotoxicity against human MDA-MB-231 cells assessed as reduction in cell viability after 24 hrs by MTT assay. The data set is classed as functional, cell-based. The settings on record: MDA-MB-231, 24 h. Summed up:
(§1)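 Cells exposed to compounds; viability read at 24, 48 and 72 h. Every experiment run in triplicate.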
(Tetrazolium dyes change colour on reduction, which living cells bring about.)

The test system of data set [2] is MDA-MB-231. Kind of data set: Cytotoxicity against human MDA-MB-231 cells assessed as reduction in cell viability after 72 hrs by MTT assay. Type of data set: functional, cell-based. The settings on record: MDA-MB-231, 72 h. Summed up: as §1
In data set [3] the test system is NIH3T3. Nature of the data set: Cytotoxicity against mouse NIH/3T3 cells assessed as reduction in cell viability after 48 hrs by MTT assay. Type of data set: cell-based. The settings on record: NIH3T3, 48 h. The method in brief: as §1
Data set [4] relates to NIH3T3. Nature of the data set: Cytotoxicity against mouse NIH/3T3 cells assessed as reduction in cell viability after 72 hrs by MTT assay. Type of data set: cell-based. To be noted: NIH3T3, 72 h. Summed up: as §1
Data set [5] addresses 5-hydroxytryptamine receptor 2A (Homo sapiens, UniProt P28223). Kind of data set: Displacement of [3H]Ketanserin from 5-HT2A receptor (unknown origin) by radioligand binding assay. In general terms: In a radioligand displacement assay an active substance lowers the binding of a labelled ligand.
For data set [6], the target named is T1, 5-hydroxytryptamine receptor 2B (Homo sapiens, UniProt P41595). Kind of data set: Displacement of [3H]LSD from human 5-HT2B receptor expressed in HEK cells by radioligand binding assay. The data set is classed as cell-based.
The target in data set [7] is T2, D(1B) dopamine receptor (Homo sapiens, UniProt P21918). Kind of data set: Displacement of [3H]SCH23390 from human dopamine D5 receptor expressed in HEK293T cells by radioligand binding assay relative to control. Type of data set: cell-based. The settings on record: concentration not given here. The arrangement: concentration or dose not given beside the values.
The target in data set [8] is T3, D(2) dopamine receptor (Homo sapiens, UniProt P14416). Nature of the data set: Displacement of [3H]N-methylspiperone from human dopamine D2 receptor expressed in stable fibroblast cells by radioligand binding assay relative to control. Type of data set: cell-based. To be noted: concentration not given here. The arrangement: concentration or dose not given beside the values.

For data set [9], the target named is T4, D(4) dopamine receptor (Homo sapiens) (UniProt P21917).
T4 sequence (whole entry): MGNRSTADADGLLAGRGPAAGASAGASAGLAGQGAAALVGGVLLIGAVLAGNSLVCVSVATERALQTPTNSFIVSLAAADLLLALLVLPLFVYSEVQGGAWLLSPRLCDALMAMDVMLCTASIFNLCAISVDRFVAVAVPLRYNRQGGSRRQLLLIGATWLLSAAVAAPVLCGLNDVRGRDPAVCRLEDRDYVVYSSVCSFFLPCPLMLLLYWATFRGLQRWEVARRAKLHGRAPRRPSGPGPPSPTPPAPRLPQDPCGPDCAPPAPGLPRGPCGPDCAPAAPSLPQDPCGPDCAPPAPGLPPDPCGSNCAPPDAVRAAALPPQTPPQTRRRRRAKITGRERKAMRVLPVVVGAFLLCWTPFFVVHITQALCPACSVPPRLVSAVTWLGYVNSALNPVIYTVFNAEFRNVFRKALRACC
Nature of the data set: Displacement of [3H]N-methylspiperone from human dopamine D4 receptor by radioligand binding assay relative to control. Further details: concentration or dose not given beside the values; call rule not given here. The settings on record: concentration not given here.

The target of data set [10] is 5-hydroxytryptamine receptor 6 (Homo sapiens, UniProt P50406). Kind of data set: Displacement of [3H]LSD from human 5-HT6 receptor expressed in HEK cells by radioligand binding assay relative to control. Type of data set: cell-based. The arrangement: concentration or dose not given beside the values. To be noted: concentration not given here.
Data set [11] addresses 5-hydroxytryptamine receptor 1D (Homo sapiens, UniProt P28221). Nature of the data set: Displacement of [3H]5-CT from human 5-HT1D receptor expressed in HEK293T cells by radioligand binding assay relative to control. Type of data set: cell-based. Further details: concentration or dose not given beside the values. To be noted: concentration not given here.
Data set [12] has as its target T1, 5-hydroxytryptamine receptor 2B. Kind of data set: Displacement of [3H]LSD from human 5-HT2B receptor expressed in HEK cells by radioligand binding assay relative to control. The data set is classed as cell-based. Further details: concentration or dose not given beside the values. The settings on record: concentration not given here.
In data set [13] the target is T5, 5-hydroxytryptamine receptor 1A (Homo sapiens) (UniProt P08908).
T5 sequence (whole entry): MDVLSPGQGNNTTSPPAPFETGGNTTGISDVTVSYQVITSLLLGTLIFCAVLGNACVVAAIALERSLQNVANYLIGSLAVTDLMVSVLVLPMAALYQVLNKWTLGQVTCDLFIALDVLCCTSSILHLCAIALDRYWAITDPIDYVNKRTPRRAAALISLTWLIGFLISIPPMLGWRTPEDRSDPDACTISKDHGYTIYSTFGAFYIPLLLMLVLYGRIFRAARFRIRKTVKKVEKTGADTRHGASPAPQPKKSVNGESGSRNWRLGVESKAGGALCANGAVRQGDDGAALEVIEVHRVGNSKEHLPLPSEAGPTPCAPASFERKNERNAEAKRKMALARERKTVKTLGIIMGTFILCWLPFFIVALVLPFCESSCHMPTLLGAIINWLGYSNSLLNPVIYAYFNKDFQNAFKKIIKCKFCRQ
Kind of data set: Displacement of [3H]-Way100635 from human 5HT1A receptor expressed in stable CHO cell membranes by radioligand binding assay relative to control. The arrangement: concentration or dose not given beside the values. To be noted: concentration not given here.

Data set [14] has as its target T6, Sodium-dependent noradrenaline transporter (Homo sapiens, UniProt P23975). Nature of the data set: Displacement of [3H]Nisoxetine from human NET expressed in HEK cells by radioligand binding assay. The data set is classed as cell-based.
Data set [15] addresses T7, Histamine H2 receptor (Homo sapiens, UniProt P25021). Nature of the data set: Displacement of [3H]Cimetidine from human H2 receptor expressed in HEK cells by radioligand binding assay. The data set is classed as cell-based.
Data set [16] deals with Kappa-type opioid receptor (Homo sapiens, UniProt P41145). Kind of data set: Displacement of [3H]U69593 from KOR (unknown origin) expressed in HEK cells by radioligand binding assay. Type of data set: cell-based.
For data set [17], the target named is T2, D(1B) dopamine receptor. Nature of the data set: Displacement of [3H]SCH23390 from human dopamine D5 receptor expressed in HEK293T cells by radioligand binding assay. Type of data set: cell-based.
A further data set addresses D(3) dopamine receptor (Homo sapiens, UniProt P35462). Kind of data set: Displacement of [3H]N-methylspiperone from human dopamine D3 receptor expressed in HEK293T cells by radioligand binding assay. The data set is classed as cell-based.
The target of data set [18] is T3, D(2) dopamine receptor. Nature of the data set: Displacement of [3H]N-methylspiperone from human dopamine D2 receptor expressed in stable fibroblast cells by radioligand binding assay. The data set is classed as cell-based.
For the next data set, the target named is D(1A) dopamine receptor (Homo sapiens, UniProt P21728). Kind of data set: Displacement of [3H]SCH23390 from human dopamine D1 receptor expressed in HEK293T cells by radioligand binding assay. The data set is classed as cell-based.
In data set [19] the target is Delta-type opioid receptor (Homo sapiens, UniProt P41143). Kind of data set: Displacement of [3H]DADLE from human DOR expressed in HEK cells by radioligand binding assay relative to control. The data set is classed as cell-based. Further details: concentration or dose not given beside the values. The settings on record: concentration not given here.
Data set [20] deals with T7, Histamine H2 receptor. Kind of data set: Displacement of [3H]Cimetidine from human H2 receptor expressed in HEK cells by radioligand binding assay relative to control. To be noted: concentration not given here. The data set is classed as cell-based. The arrangement: concentration or dose not given beside the values.
The target in data set [21] is T6, Sodium-dependent noradrenaline transporter. Nature of the data set: Displacement of [3H]Nisoxetine from human NET expressed in HEK cells by radioligand binding assay relative to control. The data set is classed as cell-based.
For data set [22], the target named is Sodium-dependent serotonin transporter (Homo sapiens, UniProt P31645). Nature of the data set: Displacement of [3H]Citalopram from human SERT expressed in HEK cells by radioligand binding assay relative to control. Type of data set: cell-based.
The next data set concerns the target Histamine H1 receptor (Homo sapiens, UniProt P35367). Nature of the data set: Displacement of [3H]Pyrilamine from human H1 receptor expressed in HEK cells by radioligand binding assay. Type of data set: cell-based.

Chain of 5-hydroxytryptamine receptor 2A (P28223 whole entry): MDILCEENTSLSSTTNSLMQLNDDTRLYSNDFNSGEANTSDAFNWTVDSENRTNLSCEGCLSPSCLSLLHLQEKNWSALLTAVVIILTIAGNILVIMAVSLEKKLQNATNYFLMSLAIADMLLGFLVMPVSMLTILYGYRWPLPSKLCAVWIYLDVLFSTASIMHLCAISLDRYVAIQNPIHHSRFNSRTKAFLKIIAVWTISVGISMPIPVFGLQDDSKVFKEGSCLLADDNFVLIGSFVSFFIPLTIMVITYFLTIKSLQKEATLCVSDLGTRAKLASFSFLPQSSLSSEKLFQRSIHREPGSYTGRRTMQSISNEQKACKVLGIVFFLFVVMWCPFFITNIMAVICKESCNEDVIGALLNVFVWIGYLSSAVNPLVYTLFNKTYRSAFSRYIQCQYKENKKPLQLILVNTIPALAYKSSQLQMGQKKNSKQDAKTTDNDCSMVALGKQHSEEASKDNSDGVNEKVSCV
T7 sequence (P25021 whole entry): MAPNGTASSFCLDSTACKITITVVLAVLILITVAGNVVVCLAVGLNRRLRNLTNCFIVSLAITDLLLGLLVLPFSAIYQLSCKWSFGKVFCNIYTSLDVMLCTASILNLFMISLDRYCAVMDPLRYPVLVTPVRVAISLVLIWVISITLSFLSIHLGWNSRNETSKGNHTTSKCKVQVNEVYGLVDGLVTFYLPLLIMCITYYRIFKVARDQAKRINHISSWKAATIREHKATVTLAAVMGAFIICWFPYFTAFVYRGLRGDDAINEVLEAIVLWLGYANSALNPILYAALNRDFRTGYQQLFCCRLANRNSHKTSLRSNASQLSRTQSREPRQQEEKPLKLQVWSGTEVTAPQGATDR
T6 sequence (P23975 whole entry): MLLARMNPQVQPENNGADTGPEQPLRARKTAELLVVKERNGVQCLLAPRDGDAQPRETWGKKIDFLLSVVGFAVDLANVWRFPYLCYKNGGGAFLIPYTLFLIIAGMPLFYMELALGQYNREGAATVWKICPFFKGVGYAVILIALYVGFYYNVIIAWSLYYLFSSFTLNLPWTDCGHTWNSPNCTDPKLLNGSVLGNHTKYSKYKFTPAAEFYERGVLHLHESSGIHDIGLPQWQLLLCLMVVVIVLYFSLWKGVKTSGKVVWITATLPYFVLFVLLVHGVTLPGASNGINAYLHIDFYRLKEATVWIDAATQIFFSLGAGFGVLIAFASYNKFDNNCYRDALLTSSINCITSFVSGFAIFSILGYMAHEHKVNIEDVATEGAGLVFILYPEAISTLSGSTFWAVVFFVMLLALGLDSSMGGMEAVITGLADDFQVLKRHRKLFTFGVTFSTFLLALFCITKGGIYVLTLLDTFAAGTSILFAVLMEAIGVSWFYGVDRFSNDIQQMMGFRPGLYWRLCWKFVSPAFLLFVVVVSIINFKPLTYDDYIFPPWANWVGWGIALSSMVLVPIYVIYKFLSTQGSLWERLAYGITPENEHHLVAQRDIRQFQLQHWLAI
Chain of 5-hydroxytryptamine receptor 1D (P28221 whole entry): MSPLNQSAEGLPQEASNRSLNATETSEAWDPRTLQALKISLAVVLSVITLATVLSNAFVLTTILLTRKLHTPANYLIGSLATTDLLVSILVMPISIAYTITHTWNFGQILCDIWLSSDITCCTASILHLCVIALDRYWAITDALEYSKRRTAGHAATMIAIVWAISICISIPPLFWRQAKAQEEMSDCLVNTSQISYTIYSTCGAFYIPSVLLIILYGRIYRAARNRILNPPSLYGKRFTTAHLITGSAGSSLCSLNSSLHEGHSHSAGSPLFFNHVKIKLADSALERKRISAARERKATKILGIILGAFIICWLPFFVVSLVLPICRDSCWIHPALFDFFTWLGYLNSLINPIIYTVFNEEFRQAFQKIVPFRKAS
Chain of D(3) dopamine receptor (P35462 whole entry): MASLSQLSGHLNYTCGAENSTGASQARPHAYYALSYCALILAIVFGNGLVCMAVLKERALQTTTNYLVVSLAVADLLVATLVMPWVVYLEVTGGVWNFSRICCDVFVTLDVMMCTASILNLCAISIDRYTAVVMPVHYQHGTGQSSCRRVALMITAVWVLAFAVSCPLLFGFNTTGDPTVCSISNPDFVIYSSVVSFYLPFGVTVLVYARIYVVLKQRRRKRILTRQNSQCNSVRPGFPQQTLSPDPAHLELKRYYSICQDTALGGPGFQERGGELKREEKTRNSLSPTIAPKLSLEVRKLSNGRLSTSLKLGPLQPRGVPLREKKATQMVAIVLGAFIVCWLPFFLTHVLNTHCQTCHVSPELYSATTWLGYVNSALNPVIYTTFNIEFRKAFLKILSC
Chain of Kappa-type opioid receptor (P41145 whole entry): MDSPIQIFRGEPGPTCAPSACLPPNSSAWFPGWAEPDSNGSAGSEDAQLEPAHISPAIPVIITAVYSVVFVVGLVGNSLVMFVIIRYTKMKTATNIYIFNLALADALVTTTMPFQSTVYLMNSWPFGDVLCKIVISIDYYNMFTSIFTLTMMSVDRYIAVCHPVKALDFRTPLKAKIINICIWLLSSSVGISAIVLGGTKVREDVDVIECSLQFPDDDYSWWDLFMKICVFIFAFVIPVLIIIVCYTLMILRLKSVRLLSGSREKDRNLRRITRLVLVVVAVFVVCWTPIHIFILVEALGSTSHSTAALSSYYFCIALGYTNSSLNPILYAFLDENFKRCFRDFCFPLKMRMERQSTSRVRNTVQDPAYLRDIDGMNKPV
T3 sequence (P14416 whole entry): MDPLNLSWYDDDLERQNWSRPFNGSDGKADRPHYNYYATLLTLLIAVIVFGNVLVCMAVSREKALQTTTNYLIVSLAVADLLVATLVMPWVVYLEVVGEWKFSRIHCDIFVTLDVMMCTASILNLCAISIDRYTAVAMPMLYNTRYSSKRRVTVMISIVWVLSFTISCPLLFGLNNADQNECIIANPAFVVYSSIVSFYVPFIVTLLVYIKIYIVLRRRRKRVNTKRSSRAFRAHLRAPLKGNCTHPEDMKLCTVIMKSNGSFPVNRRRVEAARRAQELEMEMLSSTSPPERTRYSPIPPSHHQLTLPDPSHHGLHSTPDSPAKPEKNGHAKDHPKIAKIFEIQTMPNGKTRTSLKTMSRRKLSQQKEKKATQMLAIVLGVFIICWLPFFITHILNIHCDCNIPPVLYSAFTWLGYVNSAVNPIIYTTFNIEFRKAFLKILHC
Chain of 5-hydroxytryptamine receptor 6 (P50406 whole entry): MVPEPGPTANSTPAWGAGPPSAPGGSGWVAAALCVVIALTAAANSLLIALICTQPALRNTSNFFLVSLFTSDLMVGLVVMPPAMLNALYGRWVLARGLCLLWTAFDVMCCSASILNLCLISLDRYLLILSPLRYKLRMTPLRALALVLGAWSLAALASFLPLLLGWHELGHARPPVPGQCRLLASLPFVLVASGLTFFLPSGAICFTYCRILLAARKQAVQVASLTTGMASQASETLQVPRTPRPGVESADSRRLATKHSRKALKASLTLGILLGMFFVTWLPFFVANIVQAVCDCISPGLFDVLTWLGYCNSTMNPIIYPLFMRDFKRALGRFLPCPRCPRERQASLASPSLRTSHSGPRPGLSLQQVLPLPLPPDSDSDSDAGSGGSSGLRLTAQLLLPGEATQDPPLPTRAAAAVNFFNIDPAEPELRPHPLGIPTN
T1 sequence (P41595 whole entry): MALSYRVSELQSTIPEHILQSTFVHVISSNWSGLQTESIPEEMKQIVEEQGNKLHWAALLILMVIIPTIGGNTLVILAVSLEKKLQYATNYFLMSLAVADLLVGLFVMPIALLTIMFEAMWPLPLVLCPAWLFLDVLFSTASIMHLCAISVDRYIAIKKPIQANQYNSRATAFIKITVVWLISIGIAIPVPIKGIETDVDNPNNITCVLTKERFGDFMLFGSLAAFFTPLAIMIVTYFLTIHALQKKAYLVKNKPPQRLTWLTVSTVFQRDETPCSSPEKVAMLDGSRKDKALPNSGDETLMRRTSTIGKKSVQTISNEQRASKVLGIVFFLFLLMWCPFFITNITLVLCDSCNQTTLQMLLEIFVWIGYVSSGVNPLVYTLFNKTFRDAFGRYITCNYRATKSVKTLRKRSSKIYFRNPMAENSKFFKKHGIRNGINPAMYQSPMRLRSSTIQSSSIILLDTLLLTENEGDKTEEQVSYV
Chain of Delta-type opioid receptor (P41143 whole entry): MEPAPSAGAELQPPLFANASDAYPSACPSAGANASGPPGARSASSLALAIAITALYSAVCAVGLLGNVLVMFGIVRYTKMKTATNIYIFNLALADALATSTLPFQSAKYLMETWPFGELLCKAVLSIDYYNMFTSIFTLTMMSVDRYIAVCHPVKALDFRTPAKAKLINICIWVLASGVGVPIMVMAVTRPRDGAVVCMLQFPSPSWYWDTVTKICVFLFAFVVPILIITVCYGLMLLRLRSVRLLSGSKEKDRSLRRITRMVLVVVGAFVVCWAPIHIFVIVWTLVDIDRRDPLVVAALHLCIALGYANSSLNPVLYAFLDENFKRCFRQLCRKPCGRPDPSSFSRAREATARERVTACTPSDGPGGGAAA
Chain of Histamine H1 receptor (P35367 whole entry): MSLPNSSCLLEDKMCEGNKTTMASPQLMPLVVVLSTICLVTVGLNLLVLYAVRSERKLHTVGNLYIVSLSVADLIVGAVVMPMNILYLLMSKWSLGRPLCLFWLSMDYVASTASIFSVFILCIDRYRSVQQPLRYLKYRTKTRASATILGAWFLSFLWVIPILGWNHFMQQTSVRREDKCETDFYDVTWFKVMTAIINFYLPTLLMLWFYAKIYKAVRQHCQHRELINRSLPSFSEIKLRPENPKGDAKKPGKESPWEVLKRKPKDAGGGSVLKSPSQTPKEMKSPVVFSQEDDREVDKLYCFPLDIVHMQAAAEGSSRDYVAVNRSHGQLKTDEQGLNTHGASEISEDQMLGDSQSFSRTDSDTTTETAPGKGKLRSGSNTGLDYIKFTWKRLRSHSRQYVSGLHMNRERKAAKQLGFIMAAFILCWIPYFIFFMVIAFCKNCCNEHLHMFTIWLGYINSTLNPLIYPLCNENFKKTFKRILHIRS

`OC1(c2ccc(Cl)c(C(F)(F)F)c2)CCN(CCCC(c2ccccc2)c2ccccc2)CC1`: the IC50 (in general, the concentration that inhibits the measured activity by half) with MDA-MB-231 [1] amounted to 9.3 µM; with MDA-MB-231 [2], 8.4 µM; with NIH3T3 [3] it was 12 µM; in the data set on NIH3T3 [4] it was 9.8 µM. Also, the Ki (in general, the equilibrium dissociation constant of an inhibitor or competing ligand from its target) in data set [5] is 1 µM; in data set [6] (read-out: Ki) it was 0.374 µM; in [14] it was 0.518 µM; at Histamine H2 receptor [15] (read-out: Ki), 0.278 µM; in data set [16], 1.33 µM; on D(1B) dopamine receptor [17] it was 0.121 µM. The Ki was 0.062 µM on D(3) dopamine receptor, 0.038 µM on D(2) dopamine receptor [18] and 0.135 µM at D(1A) dopamine receptor. Also, the inhibition (as a rule, the drop in the measured response relative to a control, in per cent) at D(1B) dopamine receptor [7] is 89.4%; at D(2) dopamine receptor [8], 100%; in data set [9], 98.9%; in [10], 72.8%; in data set [11], 83.3%; in data set [12], 92.5%. Besides, the inhibition in data set [13] came to 97.2%; in data set [19], 82.7%; at Histamine H2 receptor [20] it was 89.5%. In addition, the “inhibition (INH)” value in data set [21] is 90.6%; in [22], 83.7%.

In the case of `OC1(c2ccc(Cl)c(C(F)(F)F)c2)CCN(CCCCCc2ccc(F)cc2)CC1`, the IC50 was 19.4 µM in the data set with MDA-MB-231 [1], 9.8 µM with MDA-MB-231 [2], 11.8 µM in the data set on NIH3T3 [3] and 9.8 µM with NIH3T3 [4]. Moreover, the Ki in data set [5] is 0.889 µM; in [6], “Not Active”; at Histamine H1 receptor (read-out: Ki), 0.718 µM; at Histamine H2 receptor [15] (read-out: Ki), 0.401 µM; in data set [16] it was 1.7 µM; at D(2) dopamine receptor [18] it was 0.46 µM. In addition, the inhibition at D(2) dopamine receptor [8] came to 81.8%; in data set [9], 89.2%; in [10] it was 24.7%; in [11] it was 50%; in data set [13], 77.2%; on Histamine H2 receptor [20], 69.2%.

Turning to `OC1(c2ccc(Cl)c(C(F)(F)F)c2)CCN(CCCC=C(c2ccc(F)cc2)c2ccc(F)cc2)CC1`, the IC50 was 23.9 µM with MDA-MB-231 [1], 9.6 µM in the data set on MDA-MB-231 [2], 14.8 µM in the data set with NIH3T3 [3] and 7.1 µM in the data set on NIH3T3 [4]. The Ki in [5] came out at 1.1 µM; in [6] (read-out: Ki), 2.2 µM; on Histamine H1 receptor (read-out: Ki), 0.718 µM; on Histamine H2 receptor [15] (read-out: Ki), 0.526 µM; in [16], 1.02 µM; on D(3) dopamine receptor it was 0.552 µM. The molecule further gave a Ki at D(2) dopamine receptor [18] of 0.317 µM. Moreover, the inhibition was 87.3% at D(2) dopamine receptor [8]; 87.8% in data set [9]; 54.4% in [10]; 91.8% in [12]; 71.2% in data set [13]; 74.1% in data set [19]. Besides, the inhibition at Histamine H2 receptor [20] turned out to be 82.6%.

Regarding `OC1(c2ccc(Cl)c(C(F)(F)F)c2)CCN(CCCCN(c2ccc(F)cc2)c2ccc(F)cc2)CC1`, the IC50 came out at 11.3 µM in the data set on MDA-MB-231 [1], 9.2 µM with MDA-MB-231 [2], 11.6 µM in the data set with NIH3T3 [3] and 6.4 µM in the data set with NIH3T3 [4]. For the same molecule, the Ki was 6.06 µM in data set [5]; 0.509 µM in data set [6] (read-out: Ki); 0.458 µM in [14]; “Not Active” at Histamine H1 receptor; “Not Active” on Histamine H2 receptor [15]; 10 µM in data set [16]. The Ki on D(1B) dopamine receptor [17] was 0.744 µM; at D(3) dopamine receptor, 0.782 µM; at D(2) dopamine receptor [18] it was 0.55 µM; on D(1A) dopamine receptor, 10 µM. Besides, the inhibition on D(1B) dopamine receptor [7] stood at 84.6%; on D(2) dopamine receptor [8], 65.8%; in data set [9], 86.1%; in data set [10] it was 68%; in data set [11], 70.6%; in [12], 82.4%. Further, the inhibition in data set [13] came to 82.2%; in data set [19], 68.9%. The “inhibition (INH)” value is given as 88.2% in [21] and 72.7% in [22].
